Measurements published in publication PMC6136361 (Journal of Enzyme Inhibition and Medicinal Chemistry, 2018).
Where “and” joins values, the source holds several entries; their conditions need not be identical. Identical values can stand only once. Like-named read-outs stand apart in the source and are kept apart here.

Columns and labels:
HepG-2 cells [1] = test: Cytotoxicity, Sulforhodamine-B; type: cell-based, human; details: for IC50: Homo sapiens
HCT-116 cells = test: Cytotoxicity, Sulforhodamine-B; type: cell-based; details: Homo sapiens
Summary of the method: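 SRB viability: cells seeded at 5 × 10^4–10^5/well and left to attach 24 h. Test compound (DMSO, diluted in saline) at 0.001–100 µM for 48 h, four wells per concentration; vehicle-only controls. Fixed cold 50% TCA 1 h at 4 °C, stained 0.4% SRB in 1% acetic acid 30 min, dye solubilised in 10 mM tris base pH 10.5, OD 564 nm. Survival fraction = OD treated/OD control; IC50 from survival-concentration plot; repeated three times.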

HepG-2 cells [2] = test: DNA-flow cytometry cell cycle analysis; type: cell-based, human; details: HepG-2, at IC50, 24 h; for apoptotic sub-G1 cell population: control 0.10%
Summary of the method: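 HepG-2 cells exposed to test compound for 24 h, with an untreated control. Cells washed twice in ice-cold PBS, pelleted, fixed in ice-cold 70% ethanol, treated with 0.1 mg/mL RNase and stained with propidium iodide. DNA content measured by flow cytometry to give cell-cycle phase distribution. Fold change versus control; mean ± SEM, n = 4, one-way ANOVA with Tukey test.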

HepG-2 cells [3] = test: FITC-annexin V / PI staining for apoptosis; type: cell-based, human; details: HepG-2, at IC50, 24 h; for late apoptotic cells percentage (Q2): control 0.34%
p53 = test: ELISA immunoassay of p53 level in HepG-2 cells; type: cell-based, human; details: HepG-2, at IC50, 24 h
Bcl-2 = test: ELISA immunoassay of Bcl-2 level in HepG-2 cells; type: cell-based, human; details: HepG-2, at IC50, 24 h
Bax = test: ELISA immunoassay of Bax level in HepG-2 cells; type: cell-based, human; details: for Bax level, fold increase compared to the control: HepG-2, at IC50, 24 h
caspase-3 = test: ELISA immunoassay of active caspase-3 level in HepG-2 cells; type: cell-based, human; details: HepG-2, at IC50, 24 h
caspase-7 = test: ELISA immunoassay of active caspase-7 level in HepG-2 cells; type: cell-based, human; details: HepG-2, at IC50, 24 h
VEGFR-2 = VEGFR-2 (Homo sapiens, UniProt P35968); test: biochemical; type: biochemical
Sequence of VEGFR-2 (P35968 20-1356): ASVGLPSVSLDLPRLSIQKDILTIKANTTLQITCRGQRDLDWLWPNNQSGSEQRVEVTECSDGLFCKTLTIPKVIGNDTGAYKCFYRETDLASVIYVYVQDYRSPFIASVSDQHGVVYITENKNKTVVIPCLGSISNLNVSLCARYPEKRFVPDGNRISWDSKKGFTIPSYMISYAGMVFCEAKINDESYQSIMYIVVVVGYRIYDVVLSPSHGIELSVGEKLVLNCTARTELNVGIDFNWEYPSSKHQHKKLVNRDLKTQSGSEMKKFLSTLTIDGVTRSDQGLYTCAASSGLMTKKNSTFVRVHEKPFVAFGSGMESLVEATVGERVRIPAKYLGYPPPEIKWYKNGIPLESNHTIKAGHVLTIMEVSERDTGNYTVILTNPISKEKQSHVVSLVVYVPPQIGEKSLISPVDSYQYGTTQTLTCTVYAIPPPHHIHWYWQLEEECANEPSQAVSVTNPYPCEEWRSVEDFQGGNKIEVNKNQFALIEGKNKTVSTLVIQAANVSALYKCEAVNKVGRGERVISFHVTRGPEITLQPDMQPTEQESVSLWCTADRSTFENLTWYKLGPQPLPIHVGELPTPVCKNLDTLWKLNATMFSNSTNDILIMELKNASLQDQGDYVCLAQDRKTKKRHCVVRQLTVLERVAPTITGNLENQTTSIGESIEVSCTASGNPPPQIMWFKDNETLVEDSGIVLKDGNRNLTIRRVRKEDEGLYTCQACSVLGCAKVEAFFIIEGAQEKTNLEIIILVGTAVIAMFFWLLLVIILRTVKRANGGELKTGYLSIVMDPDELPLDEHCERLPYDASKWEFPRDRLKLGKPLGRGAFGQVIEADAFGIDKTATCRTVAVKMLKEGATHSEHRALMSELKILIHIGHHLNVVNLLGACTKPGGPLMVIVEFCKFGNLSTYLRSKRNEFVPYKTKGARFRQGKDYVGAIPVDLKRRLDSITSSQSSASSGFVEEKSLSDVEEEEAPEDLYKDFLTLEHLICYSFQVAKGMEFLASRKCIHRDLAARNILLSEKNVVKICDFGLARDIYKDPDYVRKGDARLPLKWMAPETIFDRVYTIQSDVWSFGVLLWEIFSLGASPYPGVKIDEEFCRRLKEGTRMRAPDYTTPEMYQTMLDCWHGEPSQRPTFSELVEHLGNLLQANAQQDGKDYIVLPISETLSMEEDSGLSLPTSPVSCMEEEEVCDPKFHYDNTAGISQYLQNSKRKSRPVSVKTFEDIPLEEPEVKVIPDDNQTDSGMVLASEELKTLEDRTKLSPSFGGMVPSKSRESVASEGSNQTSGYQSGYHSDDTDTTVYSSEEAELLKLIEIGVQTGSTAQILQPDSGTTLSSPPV

β-tubulin = β-tubulin (Homo sapiens, UniProt P07437); test: β-tubulin polymerization inhibition assay; type: cell-based; details: for %β-TUB polymerization inhibition: at their IC50 values on HepG-2 cells; for β-tubulin polymerization inhibition: at their IC50 values, HepG-2 cells
Sequence of β-tubulin (P07437 whole entry): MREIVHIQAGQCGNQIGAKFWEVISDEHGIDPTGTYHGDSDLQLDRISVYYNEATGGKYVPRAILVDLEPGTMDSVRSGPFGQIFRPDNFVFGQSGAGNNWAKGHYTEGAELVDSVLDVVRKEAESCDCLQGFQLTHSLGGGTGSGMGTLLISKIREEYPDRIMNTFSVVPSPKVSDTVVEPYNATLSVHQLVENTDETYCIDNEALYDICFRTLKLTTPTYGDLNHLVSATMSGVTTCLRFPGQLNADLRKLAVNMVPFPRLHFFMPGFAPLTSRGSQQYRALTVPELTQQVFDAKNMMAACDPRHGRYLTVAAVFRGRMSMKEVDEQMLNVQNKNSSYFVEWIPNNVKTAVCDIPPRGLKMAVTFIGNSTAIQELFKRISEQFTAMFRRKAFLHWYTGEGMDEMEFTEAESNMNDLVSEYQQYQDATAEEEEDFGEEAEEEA
Sequence of β-tubulin (P68363 whole entry partner): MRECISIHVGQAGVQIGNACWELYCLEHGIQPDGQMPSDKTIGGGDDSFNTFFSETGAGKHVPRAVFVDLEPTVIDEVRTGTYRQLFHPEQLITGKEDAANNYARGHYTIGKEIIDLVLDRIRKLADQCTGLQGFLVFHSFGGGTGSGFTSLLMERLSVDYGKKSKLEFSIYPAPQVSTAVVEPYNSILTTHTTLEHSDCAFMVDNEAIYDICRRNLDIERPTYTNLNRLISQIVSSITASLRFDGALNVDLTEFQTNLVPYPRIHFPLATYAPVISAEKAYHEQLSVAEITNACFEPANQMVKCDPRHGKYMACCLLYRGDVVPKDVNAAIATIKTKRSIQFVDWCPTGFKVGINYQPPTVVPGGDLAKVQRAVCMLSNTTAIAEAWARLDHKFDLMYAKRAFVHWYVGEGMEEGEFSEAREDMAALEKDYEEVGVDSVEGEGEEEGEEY

[4] = HepG2, 48 h, read-out: IC50 HepG-2
[5] = HCT-116, 48 h, read-out: IC50 HCT-116
[6] = HepG2, read-out: Experimental cytotoxicity pIC50 (converted)

| SMILES | IC50 (HepG-2 cells [1]; [4]) [µM] | IC50 (HCT-116 cells; [5]) [µM] | IC50 (HepG-2 cells [1]; HepG2, read-out: HepG-2 IC50) [µM] | IC50 (HepG-2 cells [1]; [6]) [µM] | IC50 (VEGFR-2) [µM] | other results |
| --- | --- | --- | --- | --- | --- | --- |
| COc1ccc(NC(=O)c2c(Nc3ccccc3)sc(C#N)c2NC(=O)CNc2ccccc2)cc1 [Compound 4, 5-Cyano-N-(4-methoxyphenyl)-2-phenylamino-4-(2-phenylamino-acetamido)thiophene-3-carboxamide] | 74.3 ± 5.98 | 64.1 ± 7.51 |  |  |  |  |
| COc1ccc(NC(=O)c2c(Nc3ccccc3)sc(C#N)c2NC(=O)CNc2ccc(Cl)cc2)cc1 [Compound 5, 4-[2-(4-Chlorophenyl)aminoacetamido]-5-cyano-N-(4-methoxyphenyl)-2-phenylaminothiophene-3-carboxamide] | 1.92 ± 0.12 | 7.83 ± 0.61 | 1.92 |  |  | fold higher cytotoxicity than Sorafenib (HepG-2 cells [1]; HepG-2 cells): 2.31 fold and 2.3 fold; G2/M arrest, fold increase compared to the control (HepG-2 cells [2]): about 2 fold; apoptotic sub-G1 cell population (HepG-2 cells [2]): 8.23%; early apoptosis fold increase vs control (HepG-2 cells [3]): 8 fold; late apoptosis fold increase vs control (HepG-2 cells [3]): 23 fold; late apoptotic cells percentage (Q2) (HepG-2 cells [3]): 7.85%; early apoptotic cells percentage (Q4) (HepG-2 cells [3]; control 0.72%): 5.47%; p53 protein level, fold increase compared with the control (p53): about 3.4 fold; Bcl-2 level, fold decrease compared to the control (Bcl-2): 2.2 fold; Bax/Bcl-2 ratio, fold elevation compared to the control (Bax; HepG-2, at IC50): 30 fold; Bax level, fold increase compared to the control (Bax): 6.6 fold; caspase-3 level, fold increase compared to the control (caspase-3): about 11.2 fold; caspase-7 level, fold increase compared to the control (caspase-7): ~6.9 fold; fold more potent than Sorafenib against VEGFR-2 (VEGFR-2): 4 fold; %β-TUB polymerization inhibition (β-tubulin): 72.61 ± 0.14%; β-tubulin polymerization inhibition (β-tubulin): 72% and 73% |
| COc1ccc(NC(=O)c2c(Nc3ccccc3)sc(C#N)c2NC(=O)CNc2ccc(Br)cc2)cc1 [Compound 6, 4-[2-(4-Bromophenyl)amino-acetamido]-5-cyano-N-(4-methoxyphenyl)-2-phenylaminothiophene-3-carboxamide] | 3.51 ± 0.22 | 3.13 ± 0.21 | 3.51 | 3.5 | 0.93 ± 0.19 |  |
| COc1ccc(NC(=O)c2c(Nc3ccccc3)sc(C#N)c2NC(=O)CNc2ccc(C)cc2)cc1 [Compound 7, 5-Cyano-N-(4-methoxyphenyl)-2-phenylamino-4-[2-(4-methylphenyl)amino-acetamido]thiophene-3-carboxamide] | 24.3 ± 1.96 | 18.4 ± 1.23 |  | 24 |  |  |
| COc1ccc(NC(=O)c2c(Nc3ccccc3)sc(C#N)c2NC(=O)CNc2ccc(O)cc2)cc1 [Compound 8, 5-Cyano-N-(4-methoxyphenyl)-4-[2-(4-hydroxyphenyl)amino-acetamido]-2-phenylaminothiophene-3-carboxamide] | 10.4 ± 1.08 | 16.2 ± 1.52 |  | 10.4 |  |  |
| COc1ccc(NCC(=O)Nc2c(C#N)sc(Nc3ccccc3)c2C(=O)Nc2ccc(OC)cc2)cc1 [Compound 9, 5-Cyano-N-(4-methoxyphenyl)-4-[2-(4-methoxyphenyl)amino-acetamido]-2-phenylaminothiophene-3-carboxamide] | 14.3 ± 1.23 | 21.4 ± 1.92 |  | 14 |  |  |
| COc1ccc(NC(=O)c2c(Nc3ccccc3)sc(C#N)c2NC(=O)CNc2ccc([N+](=O)[O-])cc2)cc1 [Compound 10, 5-Cyano-N-(4-methoxyphenyl)-4-[2-(4-nitrophenyl)aminoacetamido]-2-phenylaminothiophene-3-carboxamide] | 9.71 ± 0.86 | 5.12 ± 0.42 | 9.71 | 9.7 | 3.92 ± 0.16 |  |
| COc1ccc(NC(=O)c2c(Nc3ccccc3)sc(C#N)c2NC(=O)CNc2ccccc2Cl)cc1 [Compound 11, 5-Cyano-N-(4-methoxyphenyl)-4-[2-(2-chlorophenyl)aminoacetamido]-2-phenylaminothiophene-3-carboxamide] | 31.3 ± 3.61 | 52.2 ± 5.54 |  |  |  |  |
| COc1ccc(NC(=O)c2c(Nc3ccccc3)sc(C#N)c2NC(=O)CNc2ccccc2[N+](=O)[O-])cc1 [Compound 12, 5-Cyano-N-(4-methoxyphenyl)-4-[2-(2-nitrophenyl)amino-acetamido]-2-phenylaminothiophene-3-carboxamide] | 43.3 ± 4.23 | 60.1 ± 7.41 |  |  |  |  |
| COc1ccc(NC(=O)c2c(Nc3ccccc3)sc(C#N)c2NC(=O)CNc2ccc(OC)c(OC)c2)cc1 [Compound 13, 5-Cyano-N-(4-methoxyphenyl)-4-[2-(3,4-dimethoxyphenyl)amino-acetamido]-2-phenylaminothiophene-3-carboxamide] | 15.2 ± 1.62 | 10.3 ± 1.31 |  | 15.2 |  |  |
| COc1ccc(NC(=O)c2c(Nc3ccccc3)sc(C(=O)NN=Cc3ccccc3)c2NC(C)=O)cc1 [Compound 16, 4-Acetamido-5-(2-benzylidenehydrazinocarbonyl)-N-(4-methoxyphenyl)-2-phenylaminothiophene-3-carboxamide] | 21.4 ± 2.91 | 19.2 ± 1.46 |  | 21 |  |  |
| COc1ccc(NC(=O)c2c(Nc3ccccc3)sc(C(=O)NN=Cc3ccc(Cl)cc3)c2NC(C)=O)cc1 [Compound 17, 4-Acetamido-5-[2-(4-chlorobenzylidene)hydrazinocarbonyl]-N-(4-methoxyphenyl)-2-phenylaminothiophene-3-carboxamide] | 9.5 ± 0.86 | 9.24 ± 1.02 | 9.5 | 9.5 | 5.91 ± 0.23 |  |
| COc1ccc(NC(=O)c2c(Nc3ccccc3)sc(C(=O)NN=Cc3ccc(Br)cc3)c2NC(C)=O)cc1 [Compound 18, 4-Acetamido-5-[2-(4-bromobenzylidene)hydrazinocarbonyl]-N-(4-methoxyphenyl)-2-phenylaminothiophene-3-carboxamide] | 10.1 ± 1.12 | 7.41 ± 0.62 |  | 10.4 |  |  |
| COc1ccc(NC(=O)c2c(Nc3ccccc3)sc(C(=O)NN=Cc3ccc(C)cc3)c2NC(C)=O)cc1 [Compound 19, 4-Acetamido-5-[2-(4-methylbenzylidene)hydrazinocarbonyl]-N-(4-methoxyphenyl)-2-phenylaminothiophene-3-carboxamide] | 12.2 ± 1.31 | 21.4 ± 1.82 |  | 12.2 |  |  |
| COc1ccc(C=NNC(=O)c2sc(Nc3ccccc3)c(C(=O)Nc3ccc(OC)cc3)c2NC(C)=O)cc1 [Compound 20, 4-Acetamido-5-[2-(4-methoxybenzylidene)hydrazinocarbonyl] -N-(4-methoxyphenyl)-2-(phenylamino)thiophene-3-carboxamide] | 4.96 ± 0.45 | 3.12 ± 0.31 | 4.96 | 8.7 | 1.71 ± 0.21 |  |
| COc1ccc(NC(=O)c2c(Nc3ccccc3)sc(C(=O)NN=Cc3ccc(OC)c(O)c3)c2NC(C)=O)cc1 [Compound 21, 4-Acetamido-5-[2-(3-hydroxy-4-methoxybenzylidene) hydrazinocarbonyl]-N-(4-methoxyphenyl)-2-phenylaminothiophene-3-carboxamide] | 2.61 ± 0.12 | 4.32 ± 0.11 | 2.61 |  | 1.29 ± 0.13 | G2/M arrest, fold increase compared to the control (HepG-2 cells [2]): ~1.9 fold; apoptotic sub-G1 cell population (HepG-2 cells [2]): 6.07%; early apoptosis fold increase vs control (HepG-2 cells [3]): 6 fold; late apoptosis fold increase vs control (HepG-2 cells [3]): 21 fold; late apoptotic cells percentage (Q2) (HepG-2 cells [3]): 7.2%; p53 protein level, fold increase compared with the control (p53): ~1.7 fold; Bcl-2 level, fold decrease compared to the control (Bcl-2): 2.5 fold; Bax level, fold increase compared to the control (Bax): 11.8 fold; caspase-3 level, fold increase compared to the control (caspase-3): 9.2 fold; caspase-7 level, fold increase compared to the control (caspase-7): 5.9 fold; %β-TUB polymerization inhibition (β-tubulin): 85.95 ± 0.21%; β-tubulin polymerization inhibition (β-tubulin): 86% |
| COc1ccc(NC(=O)c2c(Nc3ccccc3)sc(C(=O)NN=Cc3cc(OC)c(OC)c(OC)c3)c2NC(C)=O)cc1 [Compound 23, 4-Acetamido-N-(p-methoxyphenyl)-2-phenylamino-5-[2-(3,4,5-trimethoxybenzylidene)hydrazinocarbonyl]thiophene-3-carboxamide] | 10.82 ± 0.065 | 6.46 ± 0.49 | 10.8 | 5.1 | 5.21 ± 0.32 |  |
| CNC(=O)c1cc(Oc2ccc(NC(=O)Nc3ccc(Cl)c(C(F)(F)F)c3)cc2)ccn1 [Sorafenib, reference compound] |  |  | 4.43 |  |  | IC50 (HCT-116 cells; HCT-116, read-out: IC50 against HCT-116 cells): 3.22 µM |
